# The source made the active and inactive calls. The rule behind the calls is not given here. Residues, ends and D or L forms follow the SMILES beside them.
# Key:
# [1] = biological target: T1, Neuropeptide Y receptor type 1 (Homo sapiens) (UniProt P25929); experiment: Agonist activity at human neuropeptide Y Y1 receptor expressed in COS-7 cells cotransfected with chimeric Gi/q protein assessed as inositol phosphate accumulation at 1 uM after 2 hrs by anion exchange chromatography; assay type: functional, cell-based
# T1 sequence (whole entry): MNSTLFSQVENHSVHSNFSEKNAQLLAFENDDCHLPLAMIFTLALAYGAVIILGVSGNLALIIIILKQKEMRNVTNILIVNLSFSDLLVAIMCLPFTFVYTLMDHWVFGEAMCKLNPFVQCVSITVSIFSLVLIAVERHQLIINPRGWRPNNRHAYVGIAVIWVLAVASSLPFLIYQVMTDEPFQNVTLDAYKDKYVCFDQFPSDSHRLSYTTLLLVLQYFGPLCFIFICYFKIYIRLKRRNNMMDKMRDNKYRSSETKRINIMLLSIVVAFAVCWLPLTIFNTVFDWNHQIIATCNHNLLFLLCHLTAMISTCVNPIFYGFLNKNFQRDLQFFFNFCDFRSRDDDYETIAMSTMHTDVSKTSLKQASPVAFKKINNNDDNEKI
# Procedure, shortened: (§1)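 COS-7 cells stably co-expressing the corresponding human Y receptor plus a chimeric Gi/q protein; single high concentration tested in inositol phosphate accumulation; response as % of NPY response at each receptor; SEM over two biological replicates.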
# [2] = biological target: T2, Neuropeptide Y receptor type 2 (Homo sapiens, UniProt P49146); experiment: Agonist activity at human neuropeptide Y Y2 receptor expressed in COS-7 cells cotransfected with chimeric Gi/q protein assessed as inositol phosphate accumulation after 2 hrs by anion exchange chromatography; assay type: functional, cell-based
# T2 sequence (P49146 whole entry): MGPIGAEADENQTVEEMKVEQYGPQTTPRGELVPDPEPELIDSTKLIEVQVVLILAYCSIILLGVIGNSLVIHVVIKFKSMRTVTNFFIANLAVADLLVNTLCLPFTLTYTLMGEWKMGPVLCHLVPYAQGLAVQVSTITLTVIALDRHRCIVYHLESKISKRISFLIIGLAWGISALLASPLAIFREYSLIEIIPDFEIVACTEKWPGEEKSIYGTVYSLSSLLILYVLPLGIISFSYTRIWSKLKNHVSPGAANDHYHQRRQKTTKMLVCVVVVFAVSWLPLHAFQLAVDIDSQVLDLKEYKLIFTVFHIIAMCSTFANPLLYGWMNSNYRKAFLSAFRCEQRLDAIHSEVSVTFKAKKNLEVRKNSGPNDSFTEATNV
# Procedure, shortened: (§2)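 Inositol phosphate turnover in COS-7 cells stably co-expressing human Y2 receptor and chimeric Gi/q protein; concentration-response curves, responses as % of maximum Y2 activity; SEM over two biological replicates.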
# [3] = biological target: T3, Neuropeptide Y receptor type 5 (Homo sapiens) (UniProt Q15761); experiment: Agonist activity at human neuropeptide Y Y5 receptor expressed in COS-7 cells cotransfected with chimeric Gi/q protein assessed as inositol phosphate accumulation at 1 uM after 2 hrs by anion exchange chromatography; assay type: functional, cell-based; procedure, shortened: as §1
# T3 sequence (whole entry): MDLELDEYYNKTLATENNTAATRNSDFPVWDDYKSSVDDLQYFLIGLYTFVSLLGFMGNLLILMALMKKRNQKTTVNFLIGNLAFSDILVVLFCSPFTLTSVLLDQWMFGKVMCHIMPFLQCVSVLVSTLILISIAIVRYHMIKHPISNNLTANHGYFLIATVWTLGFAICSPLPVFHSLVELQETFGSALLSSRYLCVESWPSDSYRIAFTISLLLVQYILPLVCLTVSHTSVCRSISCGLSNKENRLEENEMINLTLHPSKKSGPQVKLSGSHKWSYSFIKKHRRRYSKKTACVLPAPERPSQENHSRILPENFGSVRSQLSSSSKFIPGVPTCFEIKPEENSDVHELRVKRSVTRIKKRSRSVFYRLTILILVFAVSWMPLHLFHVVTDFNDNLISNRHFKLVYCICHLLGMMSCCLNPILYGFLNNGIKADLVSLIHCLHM
# [4] = biological target: T4, Growth hormone secretagogue receptor type 1 (Homo sapiens, UniProt Q92847); experiment: Inverse agonist activity at human GHSR1a receptor expressed in COS-7 cells assessed as inositol phosphate accumulation after 2 hrs by anion exchange chromatography; assay type: functional, cell-based
# T4 sequence (Q92847 whole entry, the tested form may be a part): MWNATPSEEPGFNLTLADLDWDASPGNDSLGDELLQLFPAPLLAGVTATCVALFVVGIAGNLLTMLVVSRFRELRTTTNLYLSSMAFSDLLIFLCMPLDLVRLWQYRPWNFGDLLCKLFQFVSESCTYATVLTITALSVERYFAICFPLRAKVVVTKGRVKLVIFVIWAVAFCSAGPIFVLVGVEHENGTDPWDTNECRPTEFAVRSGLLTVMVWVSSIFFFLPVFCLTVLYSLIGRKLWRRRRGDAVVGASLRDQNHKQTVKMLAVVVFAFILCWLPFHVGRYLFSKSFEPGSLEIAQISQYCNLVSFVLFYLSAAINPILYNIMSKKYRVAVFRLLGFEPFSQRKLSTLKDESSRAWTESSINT
# [5] = biological target: T2, Neuropeptide Y receptor type 2; experiment: Displacement of [125I]PYY from human neuropeptide Y Y2 receptor expressed in HEK293 cells cotransfected with eYFP fusion protein after 2 hrs by competitive receptor binding assay; assay type: cell-based
# Procedure, shortened: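 Competitive binding against 125I-PYY in HEK-293 cells stably expressing human Y2 receptor; concentration-response curves.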
# [6] = biological target: T5, Neuropeptide Y receptor type 2 (Homo sapiens) (UniProt P49146); experiment: Agonist activity at human neuropeptide Y Y2 receptor expressed in COS-7 cells cotransfected with chimeric Gi/q protein assessed as inositol phosphate accumulation after 2 hrs by anion exchange chromatography relative to control; assay type: functional, cell-based; procedure, shortened: as §2
# T5 sequence (whole entry): T2 sequence (P49146 whole entry)
# Mus musculus [7] = experiment: Effect on food intake in diet-induced obese C57BL/6JRj mouse at 50 to 250 nM/kg, ip; assay type: functional, organism-based
# Procedure, shortened: (§3)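 Freely fed diet-induced obese mice, saline control group; single acute dose, SC at 500 nM/kg or IP at 50, 100 or 250 nM/kg; cumulative food intake and body weight recorded.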
# Mus musculus [8] = experiment: Effect on body weight in diet-induced obese C57BL/6JRj mouse at 50 to 250 nM/kg, ip; assay type: functional, organism-based; procedure, shortened: as §3
# Mus musculus [9] = experiment: Effect on food intake in diet-induced obese C57BL/6JRj mouse at 100 nM/kg, ip administered daily for 10 days; assay type: functional, organism-based
# Procedure, shortened: (§4)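 Freely fed diet-induced obese mice randomized to groups, saline as control; daily IP injection at 100 nM/kg for 10 days; cumulative food intake and body weight tracked in parallel; drug-by-time interaction analysed by repeated-measures ANOVA.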
# Mus musculus [10] = experiment: Decrease in food intake in diet-induced obese C57BL/6JRj mouse at 0.25 nM/h, sc administered via osmotic minipumps daily for 14 days; assay type: functional, organism-based
# Mus musculus [11] = experiment: Effect on body weight in diet-induced obese C57BL/6JRj mouse at 500 nM/kg, sc; assay type: functional, organism-based; procedure, shortened: as §3
# [12] = biological target: T4, Growth hormone secretagogue receptor type 1; experiment: Displacement of [125I]ghrelin from human eYFP-fused ghrelin receptor expressed in COS7 cells after 75 mins by competitive receptor binding assay; assay type: cell-based, COS-7
# [13] = biological target: T4, Growth hormone secretagogue receptor type 1; experiment: Inverse agonist activity at human GHSR1a receptor expressed in COS-7 cells assessed as inositol phosphate accumulation after 2 hrs by anion exchange chromatography relative to control; assay type: functional, cell-based
# Mus musculus [14] = experiment: Effect on body weight in diet-induced obese C57BL/6JRj mouse at 100 nM/kg, ip administered daily for 10 days; assay type: functional, organism-based; procedure, shortened: as §4
# Mus musculus [15] = experiment: Effect on body weight in diet-induced obese C57BL/6JRj mouse at 0.25 nM/h, sc administered via osmotic minipumps daily for 14 days; assay type: functional, organism-based
# [16] = biological target: Neuropeptide Y receptor type 4 (Homo sapiens) (UniProt P50391); experiment: Agonist activity at human neuropeptide Y Y4 receptor expressed in COS-7 cells cotransfected with chimeric Gi/q protein assessed as inositol phosphate accumulation at 1 uM after 2 hrs by anion exchange chromatography; assay type: functional, cell-based; procedure, shortened: as §1
# Chain of Neuropeptide Y receptor type 4 (Homo sapiens) (P50391 whole entry): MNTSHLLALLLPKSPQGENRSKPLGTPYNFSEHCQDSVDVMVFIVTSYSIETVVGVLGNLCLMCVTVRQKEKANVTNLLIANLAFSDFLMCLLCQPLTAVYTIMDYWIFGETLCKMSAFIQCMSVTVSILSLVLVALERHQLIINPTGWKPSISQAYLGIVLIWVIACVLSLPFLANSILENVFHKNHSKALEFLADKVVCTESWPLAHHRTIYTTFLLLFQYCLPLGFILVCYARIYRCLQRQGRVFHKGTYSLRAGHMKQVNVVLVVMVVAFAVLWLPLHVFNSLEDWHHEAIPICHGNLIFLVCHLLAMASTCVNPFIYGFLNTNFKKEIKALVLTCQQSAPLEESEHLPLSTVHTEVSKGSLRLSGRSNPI
# Mus musculus [17] = experiment: Effect on food intake in diet-induced obese C57BL/6JRj mouse at 500 nM/kg, sc; assay type: functional, organism-based; procedure, shortened: as §3
Efficacy [1] [%],EC50 [2] [nM],Efficacy [3] [%],EC50 [4] [nM],IC50 [5] [nM],Efficacy [6] [%],IC50 [12] [nM],Efficacy [13] [%],Efficacy [16] [%],Compound,Activity (Mus musculus [7]),Activity (Mus musculus [8]),Activity (Mus musculus [9]),inhibition (Mus musculus [10]),Activity (Mus musculus [11]),Activity (Mus musculus [14]),Activity (Mus musculus [15]),Activity (Mus musculus [17])
< 25,3.2,33,41.7,61.4,84,97.1,82,< 25,CC(=O)NC(CNC(=O)CCC(=O)N[C@@H](CCCCN)C(=O)N[C@H](Cc1cccc2ccccc12)C(=O)N[C@@H](Cc1ccccc1)C(=O)N[C@H](Cc1c[nH]c2ccccc12)C(=O)N[C@@H](CC(C)C)C(=O)N[C@@H](CC(C)C)C(N)=O)C(=O)N[C@@H](CC(C)C)C(=O)N[C@@H](CCCNC(=N)N)C(=O)N[C@@H](Cc1cnc[nH]1)C(=O)N[C@@H](Cc1ccc(O)cc1)C(=O)N[C@@H](CC(C)C)C(=O)N[C@@H](CC(N)=O)C(=O)N[C@@H](CC(C)C)C(=O)N[C@@H](CC(C)C)C(=O)N[C@H](C(=O)N[C@@H](CCCNC(=N)N)C(=O)N[C@@H](CCC(N)=O)C(=O)N[C@@H](CCCNC(=N)N)C(=O)N[C@@H](Cc1ccc(O)cc1)C(N)=O)[C@@H](C)O (stereo not given in full),inactive,inactive,inactive,Active,inactive,inactive,inactive,inactive
> 66,1.7,> 56,99.9,14.7,86,126,88,46,CC(=O)N[C@@H](CCCCNC(=O)CCNC(=O)[C@H](CCC(N)=O)NC(=O)[C@H](CC(C)C)NC(=O)[C@@H](Cc1c[nH]c2ccccc12)NC(=O)[C@H](Cc1ccccc1)NC(=O)[C@@H](Cc1cccc2ccccc12)NC(=O)[C@@H](N)CCCCN)C(=O)N[C@@H](CC(C)C)C(=O)N[C@@H](CCCNC(=N)N)C(=O)N[C@@H](Cc1cnc[nH]1)C(=O)N[C@@H](Cc1ccc(O)cc1)C(=O)N[C@@H](CC(C)C)C(=O)N[C@@H](CC(N)=O)C(=O)N[C@@H](CC(C)C)C(=O)N[C@@H](CC(C)C)C(=O)N[C@H](C(=O)N[C@@H](CCCNC(=N)N)C(=O)N[C@@H](CCC(N)=O)C(=O)N[C@@H](CCCNC(=N)N)C(=O)N[C@@H](Cc1ccc(O)cc1)C(N)=O)[C@@H](C)O,,,,,,,,
> 66,3.9,> 56,88.3,9,84,78.2,85,35,CC(=O)N[C@@H](CCCCNC(=O)CCCCCNC(=O)[C@H](CCC(N)=O)NC(=O)[C@H](CC(C)C)NC(=O)[C@@H](Cc1c[nH]c2ccccc12)NC(=O)[C@H](Cc1ccccc1)NC(=O)[C@@H](Cc1cccc2ccccc12)NC(=O)[C@@H](N)CCCCN)C(=O)N[C@@H](CC(C)C)C(=O)N[C@@H](CCCNC(=N)N)C(=O)N[C@@H](Cc1cnc[nH]1)C(=O)N[C@@H](Cc1ccc(O)cc1)C(=O)N[C@@H](CC(C)C)C(=O)N[C@@H](CC(N)=O)C(=O)N[C@@H](CC(C)C)C(=O)N[C@@H](CC(C)C)C(=O)N[C@H](C(=O)N[C@@H](CCCNC(=N)N)C(=O)N[C@@H](CCC(N)=O)C(=O)N[C@@H](CCCNC(=N)N)C(=O)N[C@@H](Cc1ccc(O)cc1)C(N)=O)[C@@H](C)O,,,,,,,,
,,,,,,,,,CC(=O)N[C@@H](CC(C)C)C(=O)N[C@@H](CCCNC(=N)N)C(=O)N[C@@H](Cc1cnc[nH]1)C(=O)N[C@@H](Cc1ccc(O)cc1)C(=O)N[C@@H](CC(C)C)C(=O)N[C@@H](CC(N)=O)C(=O)N[C@@H](CC(C)C)C(=O)N[C@@H](CC(C)C)C(=O)N[C@H](C(=O)N[C@@H](CCCNC(=N)N)C(=O)N[C@@H](CCC(N)=O)C(=O)N[C@@H](CCCNC(=N)N)C(=O)N[C@@H](Cc1ccc(O)cc1)C(N)=O)[C@@H](C)O (Ac-LRHYLNLLTRQRY-NH2),inactive,inactive,,inactive,inactive,,,inactive

# Reference: ChEMBL document CHEMBL3576822 (J Med Chem, 2015)
